Converted amounts (≈) assume the structure as drawn.

For one molecule, MIC, Ratio and IC50 results are on record in ChEMBL document CHEMBL3259701, “Siderophore receptor-mediated uptake of lactivicin analogues in gram-negative bacteria” (J Med Chem, 2014).

Assay [1] relates to Pseudomonas aeruginosa. Nature of the assay: Antibacterial activity against Pseudomonas aeruginosa PAO1 harboring siderophore receptor pirA and pfeA double mutant in Mueller-Hinton broth medium by CLSI broth microdilution method. Type of assay: functional. A digest of the protocol:
(§1)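 MIC by CLSI broth microdilution in standard Mueller Hinton broth. Tested against wild-type P. aeruginosa PAO1 and an isogenic panel lacking one or more siderophore receptors.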
For orientation: Dilution methods test growth across graded concentrations, often in twofold steps.

The subject of assay [2] is Pseudomonas aeruginosa. Nature of the assay: Antibacterial activity against Pseudomonas aeruginosa PAO1 harboring siderophore receptor piuA, pfeA and pirA mutant in Mueller-Hinton broth medium by CLSI broth microdilution method. It counts as functional. The procedure, abridged: as §1
Assay [3] deals with Pseudomonas aeruginosa. Nature of the assay: Ratio of MIC for Pseudomonas aeruginosa PAO1 harboring siderophore receptor piuA and fpvA double mutant to MIC for wild type Pseudomonas aeruginosa PAO1 in Mueller-Hinton broth medium by CLSI broth microdilution method. Type of assay: functional. The procedure, abridged: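 Broth microdilution MIC per CLSI in standard Mueller-Hinton broth, run against wild-type P. aeruginosa PAO1 and isogenic PAO1 strains lacking one or more siderophore receptors. Value is the mutant-strain MIC divided by the PAO1 MIC.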

In assay [4] the test system is Pseudomonas aeruginosa. Nature of the assay: Antibacterial activity against Pseudomonas aeruginosa PAO1 harboring siderophore receptor fptA mutant in medium containing low-Fe by CLSI broth microdilution method. Type of assay: functional. The procedure, abridged: (§2)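 MIC by CLSI broth microdilution in a modified Mueller Hinton broth depleted of iron to mimic the low-iron in vivo environment. Tested against PAO1 and isogenic strains lacking one or more siderophore receptors.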

The subject of assay [5] is Pseudomonas aeruginosa. Kind of assay: Antibacterial activity against Pseudomonas aeruginosa PAO1 harboring siderophore receptor piuA and fptA double mutant in medium containing low-Fe by CLSI broth microdilution method. It counts as functional. The procedure, abridged: as §2
Assay [6] concerns Pseudomonas aeruginosa. Nature of the assay: Antibacterial activity against Pseudomonas aeruginosa PAO1 harboring siderophore receptor piuA and pirA double mutant in medium containing low-Fe by CLSI broth microdilution method. Type of assay: functional. The procedure, abridged: as §2
The test system of assay [7] is Pseudomonas aeruginosa. Kind of assay: Antibacterial activity against Pseudomonas aeruginosa PAO1 harboring siderophore receptor piuA and pfeA double mutant in medium containing low-Fe by CLSI broth microdilution method. It counts as functional. A digest of the protocol: as §2
Assay [8] deals with Pseudomonas aeruginosa. Kind of assay: Antibacterial activity against Pseudomonas aeruginosa PAO1 harboring siderophore receptor piuA, pfeA and pirA mutant in medium containing low-Fe by CLSI broth microdilution method. It counts as functional. The procedure, abridged: as §2
Assay [9] relates to Pseudomonas aeruginosa. Kind of assay: Ratio of MIC for Pseudomonas aeruginosa PAO1 harboring siderophore receptor piuA mutant to MIC for wild type Pseudomonas aeruginosa PAO1 in medium containing low-Fe by CLSI broth microdilution method. Type of assay: functional. A digest of the protocol: (§3)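 CLSI broth microdilution MICs in a modified Mueller-Hinton broth depleted of iron to mimic low in vivo iron. Tested against wild-type PAO1 and isogenic siderophore receptor knockout strains. Reported as the knockout-strain MIC divided by the PAO1 MIC in the same iron-depleted medium.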

The subject of assay [10] is Pseudomonas aeruginosa. Kind of assay: Ratio of MIC for Pseudomonas aeruginosa PAO1 harboring siderophore receptor fptA mutant to MIC for wild type Pseudomonas aeruginosa PAO1 in medium containing low-Fe by CLSI broth microdilution method. Type of assay: functional. The procedure, abridged: (§4)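 Ratio of strain MIC to PAO1 MIC. Both MICs were obtained by CLSI broth microdilution in iron-depleted modified Mueller Hinton broth. A shift greater than 4× versus the parent was read as the deleted receptor(s) taking part in uptake.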

Assay [11] relates to Pseudomonas aeruginosa. Nature of the assay: Ratio of MIC for Pseudomonas aeruginosa PAO1 harboring siderophore receptor pirA and pfeA double mutant to MIC for wild type Pseudomonas aeruginosa PAO1 in medium containing low-Fe by CLSI broth microdilution method. Type of assay: functional. The procedure, abridged: as §4
Assay [12] deals with Pseudomonas aeruginosa. Nature of the assay: Ratio of MIC for Pseudomonas aeruginosa PAO1 harboring siderophore receptor piuA, pfeA and pirA mutant to MIC for wild type Pseudomonas aeruginosa PAO1 in medium containing low-Fe by CLSI broth microdilution method. It counts as functional. The procedure, abridged:
as §3

For assay [13], the system named is Pseudomonas aeruginosa. Kind of assay: Ratio of MIC for wild type Pseudomonas aeruginosa PAO1 in MHB medium to MIC for wild type Pseudomonas aeruginosa PAO1 in medium containing low-Fe by CLSI broth microdilution method. It counts as functional. A digest of the protocol: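 MICs for wild-type P. aeruginosa PAO1 were determined by CLSI broth microdilution in standard Mueller Hinton broth and, in parallel, in a modified broth depleted of iron to mimic the low-iron in vivo environment. The ratio compares the MIC in standard MHB with the MIC in iron-depleted broth.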

Assay [14] deals with Pseudomonas aeruginosa. Nature of the assay: Ratio of MIC for Pseudomonas aeruginosa PAO1 harboring siderophore receptor fpvA mutant in MHB medium to MIC for Pseudomonas aeruginosa PAO1 harboring siderophore receptor fpvA mutant in medium containing low-Fe by CLSI broth microdilution method. Type of assay: functional.
The test system of assay [15] is Pseudomonas aeruginosa. Kind of assay: Antibacterial activity against Pseudomonas aeruginosa PAO1 harboring siderophore receptor piuA mutant in medium containing aztreonam and low-Fe by CLSI broth microdilution method. Type of assay: functional.
Assay [16] relates to Pseudomonas aeruginosa. Nature of the assay: Antibacterial activity against Pseudomonas aeruginosa PAO1 harboring siderophore receptor pfeA mutant in medium containing aztreonam and low-Fe by CLSI broth microdilution method. It counts as functional.
The subject of assay [17] is Pseudomonas aeruginosa. Nature of the assay: Antibacterial activity against Pseudomonas aeruginosa PAO1 harboring siderophore receptor piuA, pfeA and pirA mutant in medium containing aztreonam and low-Fe by CLSI broth microdilution method. It counts as functional.
In assay [18] the test system is Pseudomonas aeruginosa. Kind of assay: Ratio of MIC for Pseudomonas aeruginosa PAO1 harboring siderophore receptor pfeA mutant to MIC for wild type Pseudomonas aeruginosa PAO1 in medium containing aztreonam and low-Fe by CLSI broth microdilution method. It counts as functional.
The subject of assay [19] is Escherichia coli. Nature of the assay: Antibacterial activity against Escherichia coli DH5alpha expressing beta-lactamase SHV-12 by CLSI broth microdilution method. To be noted: DH5[alpha]. Type of assay: functional.
Assay [20] is described as follows: Displacement of fluorescent Bocillin FL from Pseudomonas aeruginosa PBP1b.
Assay [21] can be described thus: Displacement of fluorescent Bocillin FL from Pseudomonas aeruginosa PBP3.
Assay [22] deals with Pseudomonas aeruginosa. Kind of assay: Antibacterial activity against Pseudomonas aeruginosa PAO1 in Mueller-Hinton broth medium by CLSI broth microdilution method. It counts as functional. The procedure, abridged:
as §1

Assay [23] deals with Pseudomonas aeruginosa. Nature of the assay: Antibacterial activity against Pseudomonas aeruginosa PAO1 harboring siderophore receptor fptA mutant in Mueller-Hinton broth medium by CLSI broth microdilution method. It counts as functional. The procedure, abridged: as §1
In assay [24] the test system is Pseudomonas aeruginosa. Nature of the assay: Antibacterial activity against Pseudomonas aeruginosa PAO1 harboring siderophore receptor piuA and fptA double mutant in Mueller-Hinton broth medium by CLSI broth microdilution method. It counts as functional. A digest of the protocol: as §1

`CC(C)(O/N=C(\C(=O)N[C@H]1CON(C2(C(=O)O)C[C@H](N3C(=O)c4cc(O)c(O)cc4C3=O)C(=O)O2)C1=O)c1csc(N)n1)C(=O)O` (some centres undefined): the MIC (in general, the lowest concentration that inhibits growth of the organism) is 0.5 µg/mL (≈ 0.755 µM) in assay [1]; 16 µg/mL (≈ 24.1 µM) in assay [2]; 0.06 µg/mL (≈ 0.0906 µM) in assay [4]; 0.5 µg/mL (≈ 0.755 µM) in assay [5]; 0.25 µg/mL (≈ 0.377 µM) in assay [6]; 0.125 µg/mL (≈ 0.189 µM) in assay [7]. The MIC in [8] was 0.25 µg/mL (≈ 0.377 µM); in assay [15], 4 µg/mL (≈ 6.04 µM); in assay [16], 4 µg/mL (≈ 6.04 µM); in assay [17], 4 µg/mL (≈ 6.04 µM); in assay [19] it was 0.015 µg/mL (≈ 0.0226 µM); in assay [22], 0.5 µg/mL (≈ 0.755 µM). Moreover, the MIC in assay [23] was determined as 4 µg/mL (≈ 6.04 µM); in [24], 8 µg/mL (≈ 12.1 µM). In addition, the Ratio was 32 in assay [3]; “>=4” in assay [9]; “>=2” in assay [10]; 1 in [11]; “>=8” in assay [12]; 16 in assay [13]. Moreover, the Ratio is listed as 512 in [14] and 1 in [18]. For the same molecule, the half-inhibitory concentration (IC50) – broadly, the concentration needed to halve the response being measured – in assay [20] amounted to 270 nM; in assay [21], 46 nM.
